Many of the other results were omitted from the sample, so hits are more common in it than they were.
UPR CHOP act: apoptotic UPR (CHOP) activation; CHO-CHOP luciferase reporter, luminescence; percent of tunicamycin response over DMSO baseline; activation, % at 10 µM; 330,000 compounds, 0.34% hits; AID 449763;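 active = at 10 µM dose, activation of 40% or more, normalized to positive control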
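System: CHO-CHOP luciferase reporter cell line | Buffer or medium: F12 medium containing 10% fetal bovine serum | Doses: One dose, 10 µM in 0.5% DMSO | Times: 6 h compound exposure at 37 °C after overnight seeding | Signal: Luciferase luminescence | Read-out: % activation vs tunicamycin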
CHOP inh: inhibitors of CHOP induction in ER stress response. 220,000 compounds, 3.8% hits. CHO-K1 CHOP-promoter luciferase, tunicamycin-induced, 15-18 h. AID 2732. inhibition, % at 10 µM;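 active = compounds that reduced the stress-induced luciferase reporter signal by more than about 70% of percent inhibition, limit read from the data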
697 NFkB inh: inhibitors of the PMA/ionomycin-induced NF-kB reporter in 697 B cells. 697 B-cell NF-kB luciferase reporter, 16 h. inhibition, % at 4 µM. 330,000 compounds, 0.33% hits; in the data active = inhibition above about 35%
UPR XBP1 act: adaptive UPR (XBP1) activation | CHO-XBP1 luciferase reporter, IRE1-XBP1 UPR activation, luminescence; percent of tunicamycin response, DMSO as zero | activation, % at 20 µM | 330,000 compounds, 0.33% hits;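 active = versus positive control, 20 µM dose yields 30% or more activation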
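Material: CHO-XBP1 cells stably carrying IRE1-XBP1-driven luciferase reporter | Medium: F12 with 10% serum | Compound dosing: 20 µM single concentration, DMSO 1% | Incubation: Overnight seeding at 37 °C, 6 h compound treatment at 37 °C | Detection: Steady-Glo luminescence read | Read-out basis: % activation of reporter signal versus tunicamycin and DMSO controls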
Jurkat NFkB inh: inhibitors of the PMA/ionomycin-induced NF-kB reporter in Jurkat cells; PMA/ionomycin-induced NF-kB luciferase reporter, luminescence; inhibition, % at 4 µM; 330,000 compounds, 0.53% hits; in the data active = inhibition above about 50%
Hits are given with their value.

Screening COc1cc(NC(=O)C(=O)NNC(=O)C2CCCCC2)c(OC)cc1Cl returned UPR CHOP act inactive, CHOP inh 85, 697 NFkB inh inactive, UPR XBP1 act inactive and Jurkat NFkB inh inactive.
For O=C(CN(Cc1ccccc1)S(=O)(=O)c1ccc(F)cc1)NCc1cccnc1 the results were UPR CHOP act inactive, 697 NFkB inh inactive, UPR XBP1 act inactive and Jurkat NFkB inh inactive.
`C=CCc1ccccc1OCC(O)CN1CCN(CCN2C(=O)c3cccc4cccc(c34)C2=O)CC1` (stereo not given) gave UPR CHOP act inactive, CHOP inh 86, 697 NFkB inh inactive, UPR XBP1 act inactive and Jurkat NFkB inh inactive.
Screening COc1ccc(C)cc1S(=O)(=O)N1CCC(C(=O)N2CCN(C)CC2)CC1 returned UPR CHOP act inactive, CHOP inh inactive, 697 NFkB inh inactive, UPR XBP1 act inactive and Jurkat NFkB inh inactive.
For Cc1ccc(OCc2cc(C(=O)N(C)CCc3nc4ccccc4[nH]3)no2)cc1C the results were UPR CHOP act inactive, 697 NFkB inh inactive, UPR XBP1 act inactive and Jurkat NFkB inh inactive.
For CCCn1c(C)cc(C(=O)CN2C(=O)c3ccccc3C2=O)c1C the results were UPR CHOP act inactive, 697 NFkB inh inactive, UPR XBP1 act inactive and Jurkat NFkB inh inactive.
`O=C1Nc2ccccc2Oc2cc([N+](=O)[O-])cc(Oc3ccccc3)c21` gave UPR CHOP act inactive, CHOP inh inactive, 697 NFkB inh inactive, UPR XBP1 act inactive and Jurkat NFkB inh inactive.
For COc1ccc(Sc2nnc(-c3ccccc3)cc2C#N)cc1 the results were UPR CHOP act inactive, CHOP inh 90, 697 NFkB inh inactive, UPR XBP1 act inactive and Jurkat NFkB inh inactive.
Cc1ccc(NC(=O)Cn2c(=O)oc3cc(S(=O)(=O)N4CCC(C)CC4)ccc32)cc1C was read as UPR CHOP act inactive, CHOP inh 73.9, 697 NFkB inh inactive, UPR XBP1 act inactive and Jurkat NFkB inh inactive.
CC(C)[C@H](NC(=O)c1ccccc1)C(=O)OCC(=O)/C=C1/N(C)c2ccccc2C1(C)C was read as UPR CHOP act inactive, CHOP inh 70.0, 697 NFkB inh inactive, UPR XBP1 act inactive and Jurkat NFkB inh inactive.
`Cc1[nH]c2ccccc2c1N=Nc1ccc(F)cc1` gave UPR CHOP act inactive, CHOP inh 90.0, 697 NFkB inh inactive, UPR XBP1 act inactive and Jurkat NFkB inh inactive.
Screening CC(OC(=O)CCN1C(=O)c2cccc([N+](=O)[O-])c2C1=O)C(=O)Nc1cc(Cl)cc(Cl)c1 (stereo not given) returned UPR CHOP act inactive, CHOP inh 82, 697 NFkB inh inactive, UPR XBP1 act inactive and Jurkat NFkB inh inactive.
`O=C(CN1CCC(NC(=O)Nc2ccccc2)CC1)Nc1ccc([N+](=O)[O-])cc1` gave UPR CHOP act inactive, 697 NFkB inh inactive, UPR XBP1 act inactive and Jurkat NFkB inh inactive.
CCOC(=O)c1ccc(NC(=O)Cn2nnc(-c3ccc(F)cc3)n2)cc1 was read as UPR CHOP act inactive, CHOP inh 80.9, 697 NFkB inh inactive, UPR XBP1 act inactive and Jurkat NFkB inh inactive.
`COc1ccc(/C=N/NC(=O)C2c3ccccc3-c3ccccc32)cc1` gave UPR CHOP act inactive, CHOP inh 80.3, 697 NFkB inh inactive, UPR XBP1 act inactive and Jurkat NFkB inh inactive.
`CCCCCc1ccc(S(=O)(=O)NCCc2ccncc2)cc1` gave UPR CHOP act inactive, CHOP inh 72.3, 697 NFkB inh inactive, UPR XBP1 act inactive and Jurkat NFkB inh inactive.
`COc1ccc(NC(=O)Cn2nnc(-c3ccccc3NS(=O)(=O)c3ccccc3)n2)cc1` gave UPR CHOP act inactive, CHOP inh inactive, 697 NFkB inh inactive, UPR XBP1 act inactive and Jurkat NFkB inh inactive.
`CN(C)c1ccc(N2CN=C3SCC(=O)N3C2)cc1` gave UPR CHOP act inactive, CHOP inh inactive, 697 NFkB inh inactive, UPR XBP1 act inactive and Jurkat NFkB inh inactive.
CCOC(=O)C1=C(COC(=O)[C@@H]2CCCN2S(=O)(=O)c2ccc(C)cc2)NC(=O)NC1C (stereo not given in full) was read as UPR CHOP act inactive, 697 NFkB inh inactive, UPR XBP1 act inactive and Jurkat NFkB inh inactive.
`O=C1c2ccccc2C(=O)N1Nc1ccccc1` gave UPR CHOP act inactive, CHOP inh inactive, 697 NFkB inh inactive, UPR XBP1 act inactive and Jurkat NFkB inh inactive.

Source: PubChem BioAssay
